Assay results from ChEMBL document CHEMBL3739383, “Cyanohydrin as an Anchoring Group for Potent and Selective Inhibitors of Enterovirus 71 3C Protease” (J Med Chem, 2015).

What was measured:
[1] = Inhibition of EV71 protease 3C using NMA-IEALFQGPPK(DNP)FR as substrate preincubated for 30 mins followed by substrate addition measured after 2 hrs by FRET analysis; parameters: species or system Enterovirus A71
[2] = Cytotoxicity against human Rhabdomyosarcoma cells after 24 hrs by WST-1 cell proliferation assay; format: cell-based
In short: (§1)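 EC50 (antiviral) or CC50 (cytotoxicity) values are averaged over three independent experiments, with error given as SEM (n=3).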

Enterovirus A71 = assay: Antiviral activity against EV71 pseudotype virus infected in human Rhabdomyosarcoma cells assessed as reduction in viral replication after 24 hrs by Bright-Glo Luciferase Assay; format: functional, organism-based; conditions: Enterovirus A; in short: as §1
[3] = Inhibition of EV71 protease 3C using Dabcyl-KTSAVLQSGFRKME-Edans as substrate by fluorescence analysis; parameters: species or system Enterovirus A71
[4] = Toxicity in iv dosed mouse measured for 24 hrs; format: organism-based; conditions: in vivo
In short: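 Acute toxicity study in mice dosed by intravenous injection; the read-out is LD50 in mg/kg.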

Compound `N#CC(OC(=S)Oc1ccccc1)[C@H](C[C@@H]1CCCNC1=O)NC(=O)[C@H](Cc1ccccc1)NC(=O)/C=C/c1ccccc1` (some centres undefined) has an IC50 [1] of 1.05 µM, a CC50 at 24 h [2] of over 100 µM and an EC50 (Enterovirus A71) of 0.15 µM.

For `Cc1cc(C(=O)N[C@@H](Cc2ccc(F)cc2)C(=O)N[C@@H](C[C@@H]2CCCNC2=O)C(O)C#N)no1` (some centres undefined), the IC50 [1] was 0.28 µM, the CC50 at 24 h [2] was over 100 µM and the EC50 (Enterovirus A71) was 0.056 µM.

Compound `N#CC[C@H](C[C@@H]1CCCNC1=O)NC(=O)[C@H](Cc1ccccc1)NC(=O)/C=C/c1ccccc1` has an IC50 [1] of over 10 µM, a CC50 at 24 h [2] of over 100 µM and an EC50 (Enterovirus A71) of 28.4 µM.

`CCCNC(=O)C(=O)[C@H](C[C@@H]1CCCNC1=O)NC(=O)[C@H](Cc1ccccc1)NC(=O)/C=C/c1ccccc1` gave an IC50 [1] of 9.49 µM, a CC50 at 24 h [2] of over 100 µM and an EC50 (Enterovirus A71) of 4.59 µM.

With `CCOC(=O)/C=C/[C@H](C[C@@H]1CCNC1=O)NC(=O)[C@@H](CC(=O)[C@@H](NC(=O)c1cc(C)on1)C(C)C)Cc1ccc(F)cc1` [RUPINTRIVIR] the IC50 [3] was 2.3 µM.

Compound `CCCNC(=O)C(O)[C@H](C[C@@H]1CCCNC1=O)NC(=O)[C@H](Cc1ccccc1)NC(=O)/C=C/c1ccccc1` (some centres undefined) has an IC50 [1] of over 10 µM, a CC50 at 24 h [2] of over 100 µM and an EC50 (Enterovirus A71) of over 100 µM.

For `Cc1cc(C(=O)N[C@@H](Cc2ccc(F)cc2)C(=O)N[C@H](C=O)C[C@@H]2CCCNC2=O)no1`, the IC50 [1] was 0.1 µM, the CC50 at 24 h [2] was over 100 µM and the EC50 (Enterovirus A71) was 0.11 µM.

`N#CC(O)[C@H](C[C@@H]1CCCNC1=O)NC(=O)[C@H](Cc1ccccc1)NC(=O)/C=C/c1ccccc1` (some centres undefined) showed an IC50 [1] of 1.13 µM, a CC50 at 24 h [2] of over 100 µM and an EC50 (Enterovirus A71) of 0.12 µM.

`O=C[C@H](C[C@@H]1CCCNC1=O)NC(=O)[C@H](Cc1ccccc1)NC(=O)/C=C/c1ccccc1` gave an IC50 [1] of 0.54 µM, a CC50 at 24 h [2] of over 100 µM and an EC50 (Enterovirus A71) of 0.26 µM.

`Cc1cc(C(=O)N[C@@H](Cc2ccc(F)cc2)C(=O)N[C@@H](C[C@@H]2CCCNC2=O)[C@@H](O)C#N)no1` showed an IC50 [1] of 0.27 µM, a CC50 at 24 h [2] of over 100 µM and an EC50 (Enterovirus A71) of 0.048 µM. For the same compound, the LD50 at 24 h [4] was 96.5 mg/kg.

With `CC(=O)OC(C#N)[C@H](C[C@@H]1CCCNC1=O)NC(=O)[C@H](Cc1ccccc1)NC(=O)/C=C/c1ccccc1` (some centres undefined) the IC50 [1] was 1.62 µM, the CC50 at 24 h [2] was over 100 µM and the EC50 (Enterovirus A71) was 0.1 µM.

Compound `O=C[C@H](C[C@@H]1CCNC1=O)NC(=O)[C@H](Cc1ccccc1)NC(=O)/C=C/c1ccccc1` has an IC50 [1] of 3.81 µM, a CC50 at 24 h [2] of over 100 µM and an EC50 (Enterovirus A71) of 3.07 µM.

With `N#C[C@H](C[C@@H]1CCCNC1=O)NC(=O)[C@H](Cc1ccccc1)NC(=O)/C=C/c1ccccc1` the IC50 [1] was over 10 µM, the CC50 at 24 h [2] was over 100 µM and the EC50 (Enterovirus A71) was over 100 µM.

`O=C(/C=C/c1ccccc1)N[C@@H](Cc1ccccc1)C(=O)N[C@H](CO)C[C@@H]1CCCNC1=O` gave an IC50 [1] of over 10 µM, a CC50 at 24 h [2] of over 100 µM and an EC50 (Enterovirus A71) of over 100 µM.

`Cc1cc(C(=O)N[C@@H](Cc2ccc(F)cc2)C(=O)N[C@@H](C[C@@H]2CCCNC2=O)[C@H](O)C#N)no1` showed an IC50 [1] of 0.31 µM, a CC50 at 24 h [2] of over 100 µM and an EC50 (Enterovirus A71) of 0.045 µM.
